The values that follow come from PubChem BioAssay AID588746 (Vanderbilt Specialized Chemistry Center, 2011).

One may read the EC50 as the concentration giving half of the maximal effect.

Structures are written as SMILES. The source made the active and inactive calls.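 Rule for the calls: active = a clear concentration-dependent response in the calcium flux assay, with a fitted half-maximal potency; inactive = the rest.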

In the test the target is Muscarinic acetylcholine receptor M2 (Homo sapiens) (UniProt P08172). Description: M2 positive allosteric modulation, counter-screen, dose response, counter-screen, human, CHO Gqi5 cells, calcium fluorescence (AID 588746). As to conditions: CHO hM2/Gqi5 calcium mobilization, Fluo-4 fluorescence. The method, boiled down:
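Assay system: CHO cells stably expressing human M2 receptor plus chimeric Gqi5 / Also added: ACh EC20 then ACh EC80 / Timing: compound 144 s before ACh EC20, EC80 86 s later, 37 °C / Signal: kinetic calcium fluorescence with Fluo-4 dye / Benchmarks: 1 mM ACh maximum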
(Counterscreens check selectivity or assay interference.)

Muscarinic acetylcholine receptor M2 (Homo sapiens), sequence (P08172 whole entry, looked up): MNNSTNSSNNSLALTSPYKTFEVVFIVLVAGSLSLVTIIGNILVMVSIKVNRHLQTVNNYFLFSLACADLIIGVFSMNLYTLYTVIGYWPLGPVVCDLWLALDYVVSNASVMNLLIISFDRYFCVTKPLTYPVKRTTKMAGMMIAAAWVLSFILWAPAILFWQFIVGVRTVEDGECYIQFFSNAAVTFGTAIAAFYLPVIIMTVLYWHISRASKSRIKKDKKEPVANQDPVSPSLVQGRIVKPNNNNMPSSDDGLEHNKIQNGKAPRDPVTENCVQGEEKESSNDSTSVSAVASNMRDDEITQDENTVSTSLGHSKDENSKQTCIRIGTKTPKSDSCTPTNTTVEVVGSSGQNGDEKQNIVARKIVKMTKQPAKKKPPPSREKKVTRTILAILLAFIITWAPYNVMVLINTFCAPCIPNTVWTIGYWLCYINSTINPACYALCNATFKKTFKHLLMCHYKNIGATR

In the case of `Cc1nc2sc(C(=O)NCc3ccccc3)c(N)c2c(C)c1Cl`, the “percent of ACh max response” value (at 37.4 µM (top of the series)) was “inactive”. Take `Cc1nc2sc(C(=O)NCc3ccc4c(c3)OCO4)c(N)c2c(C)c1Cl`: the “percent of ACh max response” value (at 36.8 µM (top of the series)) is “inactive”. `Cc1nc2sc(C(=O)NCc3ccncc3)c(N)c2c(C)c1Cl`: the “percent of ACh max response” value (at 45.3 µM (top of the series)) was “inactive”. As to `Cc1nc2sc(C(=O)NCCc3ccncc3)c(N)c2c(C)c1Cl`, the “percent of ACh max response” value (at 30 µM (top of the series)) is “inactive”. In the case of `Cc1nc2sc(C(=O)NC3CC3)c(N)c2c(C)c1Cl`, the EC50 is 548 nM. Regarding `Cc1nc2sc(C(=O)NCc3cccnc3)c(N)c2c(C)c1Cl`, the “percent of ACh max response” value (at 45.3 µM (top of the series)) was “inactive”. As for `Cc1nc2sc(C(=O)NCc3ccncn3)c(N)c2c(C)c1Cl`, the “percent of ACh max response” value (at 30 µM (top of the series)) was “inactive”. Regarding `Cc1nc2sc(C(=O)NCc3cccc(F)c3F)c(N)c2c(C)c1Cl`, the “percent of ACh max response” value (at 30 µM (top of the series)) is “inactive”. On to `Cc1nc2sc(C(=O)NCc3nccs3)c(N)c2c(C)c1Cl`, for which, for the setting “at 30 µM (top of the series)”, the “percent of ACh max response” value was “inactive”.
